PubChem BioAssay AID624290 (Broad Institute, 2012)
Active and inactive are the calls of the source.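 Rule for the calls: active = compounds dimming the MITF-driven luciferase signal, with fitted AC50 at most twice the top tested dose; inconclusive = flat curves with moderate signal drop, or poor-quality fits; inactive = the rest.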

Tested on: not listed separately
Experiment: decrease of TRPM1 reporter luminescence in SK-MEL-5 – cell-based, dry powder samples, set 2, MITF inhibitor project, dose response (AID 624290)
Details: SK-MEL-5 TRPM1-promoter luciferase reporter, 24 h; at 35 µM (top of the series)
Outline: (§1)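 Assay system – TRPM1 promoter–luciferase reporter stably expressed in SK-MEL-5 melanoma cells · Timing – compound pinned one day after plating, 24 h exposure at 37 °C · Measured by – luciferase luminescence with SteadyGlo reagent, 5 min room-temperature incubation · Measure – luminescence change reflecting TRPM1 promoter activity, decrease as inhibition · Control set – parthenolide positive control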
In the case of O=C(NC1=C(N2CCCCC2)C(=O)c2ccccc2C1=O)c1ccc(Br)cc1, the activity change, negative = inhibition is reported as -0.221% (inactive).

Tested on: SK-MEL-5 TRPM1-promoter luciferase reporter, 24 h
Experiment: as above
Details: not given
Outline: as §1
Molecule C=CCNC1=C(N2CCN(C)CC2)C(=O)c2ccccc2C1=O has an AC50 of 4.58 µM.
With O=C1C(NS(=O)(=O)c2ccc(Br)cc2)=C(N2CCOCC2)C(=O)c2ccccc21 the AC50 was 6.22 µM.
For CCN1CCN(C2=C(NC(=O)c3ccc(Br)cc3)C(=O)c3ccccc3C2=O)CC1, the AC50 was 0.433 µM.
In the case of COc1ccc(C2=C(NC(=O)c3ccccc3OC)C(=O)c3ccccc3C2=O)cc1, the AC50 is reported as 25.4 µM.
Molecule CCN(CC)CCNC1=C(Nc2ccccc2)C(=O)c2ccccc2C1=O has an AC50 of 1.66 µM.
In the case of O=C1C(NS(=O)(=O)c2ccc(Br)cc2)=C(N2CCN(c3ccccc3)CC2)C(=O)c2ccccc21, the AC50 is reported as 21.3 µM.
Molecule CCN1CCN(C2=C(Nc3ccccc3)C(=O)c3ccccc3C2=O)CC1 has an AC50 of 2.34 µM.
Molecule O=C(CNc1cccc2ccccc12)N/N=C/c1ccc([N+](=O)[O-])o1 has an AC50 of 1.52 µM.
With C=CCNC1=C(N(C)C(C)=O)C(=O)c2ccccc2C1=O the AC50 was 0.0779 µM.
CC(=O)N(C)C1=C(N2CCCCC2)C(=O)c2ccccc2C1=O showed an AC50 of 0.576 µM.
Molecule COc1ccc(C(=O)NC2=C(c3ccccc3)C(=O)c3ccccc3C2=O)cc1 has an AC50 of 4.99 µM.
C=CCNC1=C(NS(=O)(=O)c2cccs2)C(=O)c2ccccc2C1=O gave an AC50 of 16 µM.
O=C1C(NS(=O)(=O)c2ccc(Br)cc2)=C(c2ccccc2)C(=O)c2ccccc21 showed an AC50 of 18.5 µM.
Cc1nc2ccccc2n1/N=C/c1ccc([N+](=O)[O-])s1 showed an AC50 of 1.98 µM.
Molecule CC(=O)N(C)C1=C(N2CCOCC2)C(=O)c2ccccc2C1=O has an AC50 of 2.04 µM.
C=CCNC1=C(N2CCN(CC)CC2)C(=O)c2ccccc2C1=O showed an AC50 of 4.69 µM.
With O=C1C(NS(=O)(=O)c2ccccc2)=C(N2CCOCC2)C(=O)c2ccccc21 the AC50 was 10.5 µM.
With O=C(NC1=C(N2CCOCC2)C(=O)c2ccccc2C1=O)c1ccc(Br)cc1 the AC50 was 4.96 µM.
Work on NC1=C(NC(=O)c2ccccc2)C(=O)c2ccccc2C1=O yielded an AC50 of 3.65 µM.
With COc1ccc(C2=C(NC(=O)c3ccc(OC)cc3-c3cccc(OC)c3)C(=O)c3ccccc3C2=O)cc1 the AC50 was > 70 µM (inactive).
For O=C(NC1=C(c2ccccc2)C(=O)c2ccccc2C1=O)c1ccccc1, the AC50 was 3.73 µM.
With O=C(NC1=C(c2ccc(Oc3ccccc3)cc2)C(=O)c2ccccc2C1=O)c1ccccc1 the AC50 was > 70 µM (inactive).
CCN(CC)CCCCNC1=C(Nc2ccccc2)C(=O)c2ccccc2C1=O showed an AC50 of 5.75 µM.
For CN1CCN(C2=C(NS(=O)(=O)c3cccs3)C(=O)c3ccccc3C2=O)CC1, the AC50 was 1.94 µM.
CCN1CCN(C2=C(N(C)C(C)=O)C(=O)c3ccccc3C2=O)CC1 showed an AC50 of 0.561 µM.
Work on COc1ccc(C2=C(NC(=O)c3ccccc3Cl)C(=O)c3ccccc3C2=O)cc1 yielded an AC50 of 4.92 µM.
